Source: PubChem
In the library only some 1.7% were active in any assay of this set; here they are far more common.
VIM-2 inh: blocks Pseudomonas aeruginosa VIM-2 metallo-beta-lactamase. purified VIM-2, nitrocefin hydrolysis, epi-absorbance fluorescence. inhibition, % at 5.6 µM. 0.89% of 290,000 active;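 active = inhibition above the mean of all tested compounds plus 3 SD, cutoff set per screening run, cut at about 7.5% in these data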;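 also: red hydrolysis product quenches plate fluorescence so inhibitors raise well fluorescence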
PolyA inhibitor: inhibitors of polyadenylation in S. cerevisiae; S. cerevisiae SKY197-pL101 polyadenylation reporter, beta-gal luminescence; efflux-impaired pdr1/pdr3 knockout yeast; score 100 = 6 SD above DMSO; activity score, % at 12 µM; 0.02% of 300,000 active; AID 1875;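 active = lowest replicate activity score at least 50, where 100 means six control SD above control mean; inconclusive = lowest score under 50 but half or more replicates reach 50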;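 also: yeast exposed to compound for 9 h at 30 °C; higher score means more reporter readthrough which indicates perturbed polyadenylation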
IMP-1 inh: blocks Pseudomonas aeruginosa IMP-1 metallo-beta-lactamase; 0.45% of 290,000 active; purified IMP-1, nitrocefin hydrolysis, epi-absorbance fluorescence; AID 1556; inhibition, % at 5.6 µM;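 active = inhibition above the mean plus 3 SD of all compounds in the same screening run, cut at about 4.5% in these data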
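System: Purified recombinant IMP-1 metallo-beta-lactamase enzyme | Measured by: Fluorescence quenching readout, ex 480/em 530 nm | Replication: Singlicate | Incubation: 15 min preincubation plus 25 min reaction at 25 °C | Evaluation: Percent inhibition from optical density relative to buffer-blank wells | Benchmarks: DMSO with and without IMP-1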
proCasp7 act: activates human procaspase-7, counter-screen for procaspase-3 activators | recombinant procaspase-7, Ac-DEVD-pNA absorbance 405 nm; D23A/D198A/D206A triple mutant, cannot self-cleave; scale: DMSO 0, 5 µM enzyme 100 | P55210 | activation, % at 8.5 µM | 0.093% of 330,000 active | AID 463210;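 active = percent activation above the screen-wide mean plus 3 SD, cut at about 25% in these data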
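Detection: p-Nitroaniline absorbance at 405 nm, read at 0 and 120 min; system: Uncleavable procaspase-7 mutant enzyme; evaluation: % activation from two-timepoint absorbance difference, scaled to controls; times: 1 h enzyme–compound preincubation and 2 h substrate reaction, both 25 °C; buffer or medium: Zinc-free HEPES pH 7.4 with 300 mM NaCl, 0.01% Triton X-100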
procasp3 activ: activators of human procaspase-3; AID 463141; P42574; activation, % at 8.5 µM; recombinant procaspase-3 D3A, Ac-DEVD-pNA absorbance 405 nm; 0.11% of 330,000 active;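 active = activation above the mean of all tested compounds plus 3 SD, cut at about 21% in these data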
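Assay system – Procaspase-3 D3A mutant · Benchmarks – DMSO low control, extra-enzyme high control · Technique – 405 nm absorbance of p-nitroaniline, reads at 0 and 120 min · Doses – 8.5 µM nominal · Measure – % activation between DMSO and enzyme-spiked controls · Also added – Ac-DEVD-pNA chromogenic peptide substrate · Schedule – 1 h compound preincubation, 2 h substrate hydrolysis at 25 °C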
Neddylation inh: inhibitors of human cullin neddylation; P61081+Q13564; TR-FRET cullin neddylation, biochemical; calls only at 25 µM; 0.58% of 360,000 active; AID 651699; in the data active = inhibition above about 36%
Target sequence (P61081 whole entry, looked up): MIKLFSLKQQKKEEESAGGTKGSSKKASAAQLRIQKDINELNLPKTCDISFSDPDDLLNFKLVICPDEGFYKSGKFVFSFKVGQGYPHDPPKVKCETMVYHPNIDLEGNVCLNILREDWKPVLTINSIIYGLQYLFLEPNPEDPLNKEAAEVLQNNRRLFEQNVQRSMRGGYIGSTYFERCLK
Target sequence (Q13564 whole entry, looked up): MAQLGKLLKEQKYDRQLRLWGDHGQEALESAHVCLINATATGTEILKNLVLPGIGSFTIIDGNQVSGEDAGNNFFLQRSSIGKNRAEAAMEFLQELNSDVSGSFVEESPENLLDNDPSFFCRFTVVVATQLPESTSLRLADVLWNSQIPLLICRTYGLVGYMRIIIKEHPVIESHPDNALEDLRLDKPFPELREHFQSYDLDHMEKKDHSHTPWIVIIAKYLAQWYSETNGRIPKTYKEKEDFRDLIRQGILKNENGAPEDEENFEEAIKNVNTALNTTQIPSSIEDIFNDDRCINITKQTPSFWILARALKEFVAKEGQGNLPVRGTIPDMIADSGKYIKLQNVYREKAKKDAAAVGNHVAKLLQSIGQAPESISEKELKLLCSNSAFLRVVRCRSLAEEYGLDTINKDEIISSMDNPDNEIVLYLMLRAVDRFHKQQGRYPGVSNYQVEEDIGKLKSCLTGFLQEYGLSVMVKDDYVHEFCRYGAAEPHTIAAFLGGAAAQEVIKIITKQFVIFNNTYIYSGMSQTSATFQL
Neddyl inh conf: cullin neddylation inhibition, confirmation; shares compounds with Neddylation inh; TR-FRET cullin neddylation biochemical assay; calls only at 25 µM; 13% of 1,800 active; AID 652217; in the data active = inhibition above about 40%;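 also: neddylation substrate is the cullin 1 ring ligase complex with SKP2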
Each line names hits and unclear results; the compound was inactive in the other large screens (follow-up assays come after a bar, where shown); ! = not confirmed by another sample.

COc1ccc(-c2oc(=O)c3cc(OC)c(OC)cc3c2-c2cc(F)cc(OC)c2)cc1	none (no result: VIM-2 inh, PolyA inhibitor, IMP-1 inh)
O=C(CN1C(=O)/C(=C/c2ccc(F)cc2)SC1=S)NC1C=CS(=O)(=O)C1 (stereo unspecified)	IMP-1 inh 4.8
Cc1noc(C)c1C(=O)N1CCCC(C(=O)c2ccc(Cl)cc2)C1 (stereo unspecified)	none
OC(c1ccc(F)cc1)c1ncc(-c2cccc3ccccc23)[nH]1 (stereo unspecified)	Neddylation inh active (no result: VIM-2 inh, PolyA inhibitor, IMP-1 inh, proCasp7 act, procasp3 activ) | Neddyl inh conf inactive
CCCNC(=O)c1sc2c(c1C(=O)Nc1ccccn1)CCCC2	Neddylation inh active | Neddyl inh conf inactive
OCc1cn(-c2ccccc2)nc1-c1ccco1	none
CC1CCN(S(=O)(=O)c2ccc3c(c2)C(=NO)c2cc(S(=O)(=O)N4CCC(C)CC4)ccc2-3)CC1	Neddylation inh active (no result: PolyA inhibitor) | Neddyl inh conf inactive
CCCCC[n+]1cccc2c3ccccc3ccc21	none (not shown: Neddylation inh)
CNC(C)C#Cc1ccc2c(=O)c3cc(C)c(C)cc3oc2c1 (stereo unspecified)	none (no result: VIM-2 inh, IMP-1 inh)
NC(N)=NC(=O)c1nc(Cl)c(N)nc1N	Neddylation inh active! | Neddyl inh conf inactive
O=C(OCC(=O)N1CCN(C(=O)c2ccco2)CC1)c1cc(-c2ccc(Cl)c(Cl)c2Cl)nc2ccccc12	none
COc1cc(/C=N/NC(=O)CCOc2ccccc2C)cc(Br)c1O	Neddylation inh active | Neddyl inh conf active
COc1cccc(N(C(=O)c2snc(C(N)=O)c2N)C(C(=O)NCC2CCCO2)c2ccc3ncccc3c2)c1 (stereo unspecified)	Neddylation inh active | Neddyl inh conf active
CN1c2ccccc2C(=O)NC1c1ccc(Cl)cc1 (stereo unspecified)	none (not shown: Neddylation inh)
CCN(CC)C(=O)Oc1ccc2oc(=O)cc(-c3cc4cccc(OC)c4o3)c2c1	Neddylation inh active
COc1ccc(NC(=O)c2cc(-c3ccccn3)nc3ccccc23)c(OC)c1	none (no result: VIM-2 inh, PolyA inhibitor, IMP-1 inh)
CCCCC(NS(=O)(=O)c1ccc(OC)cc1)C(=O)O (stereo unspecified)	none
Cc1ccnc2nc(C(=O)Nc3nc4ccccc4s3)nn12	IMP-1 inh 5.0
O=C(Nc1cccc2nsnc12)c1ccc2c(c1)OCO2	Neddylation inh active | Neddyl inh conf active
Cc1cc2nc(C)c(=O)n(C)c2cc1C	Neddylation inh active | Neddyl inh conf inactive
COc1ccc(C(C)NC(=O)C2CCN(CCOc3ccc(Cl)cc3Cl)CC2)cc1OC (stereo unspecified)	none (no result: VIM-2 inh, PolyA inhibitor, IMP-1 inh, proCasp7 act, procasp3 activ)
